High-throughput results deposited in PubChem BioAssay by Broad Institute.
Compounds with a hit are over-represented: about 2.8% of the library has one in this group of screens.
SIRT5 block = blocks human SIRT5 desuccinylation of peptide | hit rate 1.1% among 330,000 | Purified SirT5, succinyl-peptide AMC, trypsin-coupled fluorescence | AID 652115 | inhibition, % at 15 µM | Q9NXA8; in the data active = inhibition above about 15%; inconclusive = no clear call, values can overlap the other calls
E-sel inducer = E-selectin induction on HUVECs; hit rate 0.37% among 260,000; HUVEC E-selectin immunofluorescence imaging; normalized: neutral wells 0, TNF-alpha wells 100; AID 686992; activation, % at 7.58 µM; P16581;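 active = mean E-selectin-positive cell signal at least 10% of the positive control, reached in at least 60% of replicates, without over 20% cell loss; inconclusive = no rule given, readout overlaps actives, possibly toxicity-flagged; inactive = the rest, including those meeting only one limit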
Target sequence (P16581 whole entry, looked up): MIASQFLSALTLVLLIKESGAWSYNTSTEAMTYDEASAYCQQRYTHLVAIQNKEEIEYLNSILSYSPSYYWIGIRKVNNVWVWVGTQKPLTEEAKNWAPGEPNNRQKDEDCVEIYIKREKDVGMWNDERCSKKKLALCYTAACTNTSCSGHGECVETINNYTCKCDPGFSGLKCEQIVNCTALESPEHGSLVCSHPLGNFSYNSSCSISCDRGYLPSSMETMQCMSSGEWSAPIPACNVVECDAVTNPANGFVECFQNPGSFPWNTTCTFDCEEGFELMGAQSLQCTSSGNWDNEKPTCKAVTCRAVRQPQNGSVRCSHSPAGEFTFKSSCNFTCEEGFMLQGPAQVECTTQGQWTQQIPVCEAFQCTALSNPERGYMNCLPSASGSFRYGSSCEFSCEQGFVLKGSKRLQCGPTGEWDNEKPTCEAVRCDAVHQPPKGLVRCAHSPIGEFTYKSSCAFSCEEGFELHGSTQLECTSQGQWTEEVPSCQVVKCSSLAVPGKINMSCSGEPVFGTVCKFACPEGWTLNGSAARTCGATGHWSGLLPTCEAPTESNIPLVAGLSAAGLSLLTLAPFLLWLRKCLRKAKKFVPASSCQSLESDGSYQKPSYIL
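Read-out: % PE-positive cells | Test system: HUVEC | Doses: One compound dose added by pin transfer | Buffer or medium: EGM-2 over gelatin coat | Signal: Immunofluorescence imaging | Benchmarks: TNF-alpha, DMSO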
DENV2 CPE = inhibitors of DENV2 cytopathic effect | DENV2-infected cells, cytopathic effect rescue, plate reader | CPE inhibition, % at 9.99 µM | hit rate 1.7% among 350,000; in the data active = CPE inhibition above about 20%, passing the limit was not always enough; inconclusive = no clear call, values can overlap the other calls; tested in BHK-21 cells;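 note: 0% = median of neutral control wells and 100% = median of positive control wells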
* = called active by the depositor; ? = inconclusive; . = no result given.

SMILES	SIRT5 block	E-sel inducer	DENV2 CPE
COc1cccc(-c2cnc3c(c2)C(=O)N([C@H](C)CO)C[C@@H](C)[C@H](CN(C)Cc2ccccc2)O3)c1	0.7	-0.1	26.8*
O=C(C1CCCC1)N1C[C@H]2[C@@H](c3ccccc31)[C@@H](CO)N2C(=O)Cc1ccccn1	-1.0	0.0	-6.0
C[C@@H]1CCCCO[C@H](CN(C)C(=O)Cc2ccccc2)[C@@H](C)CN([C@@H](C)CO)C(=O)c2cc(NC(=O)Nc3ccc(C(F)(F)F)cc3)ccc2O1	-0.9	0.9	?
CCOc1ccc(NC(=O)Nc2cc(C(C)C)c(O)cc2C)cc1	-5.3	-0.7	-0.2
COc1ccc(S(=O)(=O)N(C)C[C@H]2OCCCC[C@H](C)Oc3ccc(NC(=O)NC(C)C)cc3C(=O)N([C@@H](C)CO)C[C@H]2C)cc1	0.0	-0.1	-4.6
O=C(CC1CC1)N1CC(=O)N2[C@H](CO)[C@H](c3ccc(C#Cc4ccccc4)cc3)[C@@H]2C1	-2.5	-0.4	1.3
C[C@@H]1CN([C@H](C)CO)S(=O)(=O)c2ccc(C#CC(C)(C)O)cc2O[C@@H]1CN(C)Cc1ccc(F)cc1	4.8	0.1	4.2
CNC[C@@H]1Oc2cc(-c3cncnc3)ccc2S(=O)(=O)N([C@H](C)CO)C[C@H]1C	1.2	8.2	11.8
COC(=O)c1c(CC[C@@H](CO)NC(=O)N[C@H](Cc2ccccc2)Cn2cc(-c3ccccn3)nn2)oc(C(C)=O)c1C(=O)OC	-10.7	.	31.0*
C[C@H](CO)N1C[C@H](C)[C@@H](CN(C)C(=O)Cc2ccccc2)OCCCC[C@H](C)Oc2ccc(NC(=O)Nc3ccc(C(F)(F)F)cc3)cc2C1=O	0.7	1.5	-1.9
C[C@H](CO)N1C[C@H](C)[C@H](CN(C)Cc2ccc(C(=O)Nc3ccccc3N)cc2)Oc2ccc(NS(=O)(=O)c3cn(C)cn3)cc2CC1=O	6.8	0.2	-4.9
CNC[C@@H]1Oc2cc(C#CC(C)(C)O)ccc2S(=O)(=O)N([C@@H](C)CO)C[C@H]1C	2.5	.	2.6
COC(=O)[C@@]12CCCCN1[C@H](c1ccc(-c3ccc(F)cc3)cc1)[C@H]1C(=O)N(C)C(=O)[C@H]12	.	.	39.0*
COCC(=O)Nc1ccc2c(c1)C(=O)N(C)[C@@H]1CC[C@H](CC(=O)NCc3ccccc3F)O[C@H]1CO2	-6.5	0.0	?
CCCNC(=O)[C@H]1[C@H](CO)[C@H]2Cn3c(ccc(C4=CCCC4)c3=O)[C@H]2N1CCC	1.2	-0.3	-0.9
O=C(O)c1ccc(NC2=C/C(=N/S(=O)(=O)c3ccccc3)c3ccccc3C2=O)cc1	40.9*	.	1.9
CC1C(=O)N(Cc2cn(Cc3ccco3)nn2)CCS(=O)(=O)N1Cc1ccc(-c2ccccc2C(F)(F)F)cc1 (stereo not drawn)	-1.0	.	65.4*
Cc1ccc(S(=O)(=O)N2CCN(C(=O)n3ccnc3)CC2)cc1	-2.8	.	-8.3
CSc1nc(N)nc2c1ncn2CC(=O)NCc1ccc2c(c1)OCO2	21.4*	0.6	-15.1
O=C(C[C@@H]1C=C[C@H](NC(=O)Nc2ccc3c(c2)OCO3)[C@@H](CO)O1)NCc1ccc(F)cc1	-0.5	-1.5	2.4
CC(=O)c1c(C)[nH]c(C(=O)NNC(=O)c2ccc(C)cc2)c1C	10.4	-0.2	-2.7
O=C(C1CCOCC1)N1CC(=O)N2[C@H](C1)[C@H](c1ccc(C#CC3CCCCC3)cc1)[C@@H]2CO	-1.6	0.0	2.2
C[C@@H]1CN([C@H](C)CO)C(=O)Cc2cc(NC(=O)C3CCCCC3)ccc2O[C@H]1CN(C)Cc1ccc(C(=O)O)cc1	0.3	0.7	6.1
Cc1ccccc1CNC(=O)Cn1ccc2cc(S(=O)(=O)N3CCCCCC3)ccc21	19.5*	-0.2	?
C[C@H](CO)N1C[C@H](C)[C@@H](CN(C)Cc2ccccc2)Oc2ccc(NC(=O)C3CCCCC3)cc2CC1=O	0.4	-0.4	37.7*
SMILES	SIRT5 block	E-sel inducer	DENV2 CPE
C[C@H]1CN([C@@H](C)CO)C(=O)c2cccc(NS(=O)(=O)c3ccc(F)cc3)c2O[C@@H]1CN(C)S(=O)(=O)c1ccccc1	-0.9	0.2	0.9
Cc1cc(=O)oc2c(C)c(OCC(=O)N3CCN(c4ccc(F)cc4)CC3)ccc12	-4.2	.	?
Cc1noc(C)c1S(=O)(=O)Nc1ccc2c(c1)C(=O)N([C@@H](C)CO)C[C@@H](C)[C@H](CN(C)Cc1ccc3c(c1)OCO3)OCCCC[C@H](C)O2	5.3	0.1	4.9
CN(C)CCNC(=O)c1cccc(S(=O)(=O)Nc2ccccc2F)c1	30.2*	.	5.6
Cc1cc2oc(=O)cc(Cn3ccnc3)c2cc1Cl	-0.5	0.4	26.0*
C[C@H](CO)N1C[C@H](C)[C@H](CN(C)C(=O)Nc2ccc(F)cc2)Oc2ncc(C#Cc3ccc(C(F)(F)F)cc3)cc2C1=O	16.5*	0.3	1.9
CCC(CC)CN1CCC(CN2C(=O)C(=O)NC[C@@H]2[C@@H](C)CC)CC1	-3.4	-1.1	-14.1
O=C(CN1CCOCC1)NCC[C@@H]1CC[C@@H](NC(=O)Cc2ccccn2)[C@H](CO)O1	-0.8	-0.2	-1.6
COc1ccc(CNCCC(c2ccccc2)C2CCOC(C)(C)C2)cc1 (stereo not drawn)	-0.3	-0.2	-3.8
COc1cccc(S(=O)(=O)N(C)C[C@H]2OCc3ccccc3-c3ccccc3C(=O)N([C@H](C)CO)C[C@@H]2C)c1	1.9	-3.8	-3.2
C[C@@H]1CN([C@H](C)CO)C(=O)c2cccc(NS(=O)(=O)c3ccccc3)c2O[C@H]1CN(C)CC1CCCCC1	3.4	0.3	-4.8
O=S(=O)(c1ccc(F)cc1)N1CC[C@H]2[C@H](CO)Nc3ccc(-c4ccccc4F)cc3[C@H]21	4.7	-0.6	42.8*
C[C@@H]1CN([C@@H](C)CO)C(=O)c2cc(NS(=O)(=O)c3ccc(Cl)cc3)ccc2O[C@@H](C)CCCCO[C@H]1CN(C)CC1CC1	2.3	-0.1	84.1*
C[C@@H]1CN([C@@H](C)CO)S(=O)(=O)c2ccc(-c3ccc(F)cc3)cc2O[C@@H]1CN(C)C(=O)c1ccccc1F	-4.1	0.2	13.2
O=C(Cc1ccccc1)Nc1ccccc1C(=O)Nc1ccc(C(=O)O)cc1	1.8	.	2.1
COC(=O)[C@H]1[C@H](CO)[C@H]2Cn3c(ccc(-c4ccccc4)c3=O)[C@H]2N1CC1CCCCC1	1.5	-0.5	45.4*
CCCNC(=O)[C@H]1N[C@H]2c3ccc(C4=CCCCC4)c(=O)n3C[C@H]2[C@@H]1CO	17.2*	-0.2	-5.2
C[C@@H]1CN([C@H](C)CO)C(=O)Cc2cc(NS(=O)(=O)c3ccc(F)cc3)ccc2O[C@H]1CN(C)C(=O)NC1CCCCC1	-3.6	-0.1	3.6
CCC(=O)N1CC2(C1)[C@@H](c1ccc(-c3ccc(F)cc3)cc1)[C@@H](CO)N2C(=O)CC	9.2	0.0	3.9
C[C@H](NC(=O)OCc1ccccc1)C(=O)NNC(=O)[C@H](C)NC(=O)OCc1ccccc1	21.2*	0.0	0.2
CO[C@H]1CN(C)C(=O)c2ccc(NS(=O)(=O)c3ccccc3)cc2OC[C@@H](C)N(Cc2ccccn2)C[C@H]1C	.	-0.3	7.2
CN(C)C(=O)C[C@H]1CC[C@H]2[C@@H](COc3ccc(NC(=O)c4ccc(F)cc4)cc3C(=O)N2C)O1	.	0.4	.
COc1ccc(S(=O)(=O)Nc2ccc3c(c2)C(=O)N([C@@H](C)CO)C[C@@H](C)[C@H](CN(C)Cc2ccccc2)O3)cc1	-2.6	-0.1	0.9
